Assay results reported in ChEMBL document CHEMBL2034971, “Appraisal of GABA and PABA as linker: design and synthesis of novel benzamide based histone deacetylase inhibitors” (Eur J Med Chem, 2012).

Tests used:
Histone deacetylase 1 = Histone deacetylase 1 (Homo sapiens, UniProt Q13547); assay: Inhibition of HDAC1 using Fluor de Lys as substrate by fluorescence analysis
[1] = Antitumor activity against mouse EAC cells allografted in Swiss albino mouse assessed as decrease in tumor weight at 0.2 mmol/kg, ip administered from day 1 to day 7 every 24 hrs; format: functional; settings: Ehrlich
Procedure, shortened: (§1)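 EAC cells kept by intraperitoneal passage in Swiss albino mice (18-20 g, 10 weeks) every 10 days; 9-day-old cells in isotonic saline adjusted to 10×10^6 cells/mL, 0.1 mL per 10 g injected ip on day 0. Seven daily ip doses in PBS pH 7.2 (0.1 mL/10 g), days 1-7; vehicle control. Day 8 sacrifice after 6 h fast.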

[2] = Antitumor activity against mouse EAC cells allografted in Swiss albino mouse assessed as decrease in tumor cell at 0.2 mmol/kg, ip administered from day 1 to day 7 every 24 hrs; format: functional; settings: Ehrlich; procedure, shortened: as §1
HCT-116 = assay: Growth inhibition of human HCT116 cells after 2 days by MTT assay; format: functional; settings: HCT-116, 48 h; for CC50: read-out: LC50 (the source's name)
U-251 = assay: Growth inhibition of human U251 cells after 2 days by MTT assay; format: functional; settings: U-251, 48 h
[3] = biological target: T1, NAD-dependent protein deacetylase sirtuin-1 (Homo sapiens, UniProt Q96EB6); assay: Inhibition of SIRT1
T1 sequence (Q96EB6 whole entry): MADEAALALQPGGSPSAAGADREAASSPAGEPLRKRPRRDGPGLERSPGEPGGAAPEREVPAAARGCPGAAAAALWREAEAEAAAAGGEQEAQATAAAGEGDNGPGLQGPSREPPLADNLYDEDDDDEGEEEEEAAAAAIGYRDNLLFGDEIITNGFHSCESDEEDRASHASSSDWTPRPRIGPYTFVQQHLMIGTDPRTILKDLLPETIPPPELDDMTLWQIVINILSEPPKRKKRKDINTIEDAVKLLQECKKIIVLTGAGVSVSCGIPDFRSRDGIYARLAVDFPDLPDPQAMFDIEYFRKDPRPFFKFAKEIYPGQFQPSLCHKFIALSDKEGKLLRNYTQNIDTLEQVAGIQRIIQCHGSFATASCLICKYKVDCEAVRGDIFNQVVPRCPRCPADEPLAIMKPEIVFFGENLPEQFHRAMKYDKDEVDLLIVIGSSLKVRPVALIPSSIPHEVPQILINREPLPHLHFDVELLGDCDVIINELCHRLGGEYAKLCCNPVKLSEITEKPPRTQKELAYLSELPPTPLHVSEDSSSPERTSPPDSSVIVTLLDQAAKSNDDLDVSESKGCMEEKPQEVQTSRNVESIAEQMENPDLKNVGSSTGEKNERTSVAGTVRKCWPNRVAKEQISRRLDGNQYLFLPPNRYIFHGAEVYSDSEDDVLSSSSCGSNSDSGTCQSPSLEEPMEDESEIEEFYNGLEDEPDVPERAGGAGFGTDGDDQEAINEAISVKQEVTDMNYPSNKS

[4] = Antitumor activity against mouse EAC cells allografted in Swiss albino mouse assessed as decrease in tumor cell at 1 mg/kg, ip administered from day 1 to day 7 every 24 hrs; format: functional; settings: Ehrlich, route intraperitoneal; procedure, shortened: as §1
[5] = Antitumor activity against mouse EAC cells allografted in Swiss albino mouse assessed as decrease in tumor weight at 1 mg/kg, ip administered from day 1 to day 7 every 24 hrs; format: functional; settings: Ehrlich, route intraperitoneal; procedure, shortened: as §1

Histone deacetylase 1, sequence (Q13547 whole entry): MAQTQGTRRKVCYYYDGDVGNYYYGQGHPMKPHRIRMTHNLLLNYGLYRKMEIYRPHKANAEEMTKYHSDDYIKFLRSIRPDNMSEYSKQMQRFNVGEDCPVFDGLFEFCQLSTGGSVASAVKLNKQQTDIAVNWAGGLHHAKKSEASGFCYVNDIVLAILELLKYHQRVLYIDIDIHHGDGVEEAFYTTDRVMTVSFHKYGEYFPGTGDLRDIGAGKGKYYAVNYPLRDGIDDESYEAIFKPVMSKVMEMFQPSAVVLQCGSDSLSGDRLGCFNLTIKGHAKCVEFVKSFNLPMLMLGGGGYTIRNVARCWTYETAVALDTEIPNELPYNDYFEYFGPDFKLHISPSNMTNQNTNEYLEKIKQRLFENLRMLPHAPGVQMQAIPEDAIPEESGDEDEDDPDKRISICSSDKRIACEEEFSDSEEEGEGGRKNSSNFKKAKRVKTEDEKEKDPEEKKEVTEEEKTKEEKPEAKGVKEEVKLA

SMILES	IC50 (Histone deacetylase 1) [µM]	inhibition in vivo at 200 µmol/kg [1] [%]	inhibition in vivo at 200 µmol/kg [2] [%]	GI50 (HCT-116) [µM]	TGI (HCT-116) [µM]	CC50 (HCT-116) [µM]	GI50 (U-251) [µM]	LC50 (concentration killing 50% of cells) (U-251) [µM]	TGI (U-251) [µM]	IC50 [3] [µM]	inhibition in vivo at 1 mg/kg [4] [%]	inhibition in vivo at 1 mg/kg [5] [%]
Nc1ccccc1NC(=O)CCCNCC(=O)Nc1ccc(Br)cc1	1.7	73.8	68.7	7.7	55.5	> 100	10.4	> 100	80			
Nc1ccccc1NC(=O)CCCNCC(=O)Nc1ccccc1	9.2	25	19.1	70.4	> 100	> 100	> 100	> 100	> 100			
Nc1ccccc1NC(=O)CCCNCC(=O)Nc1ccccc1Cl	2.9	21.4	12.7	21.8	> 100	> 100	28.6	> 100	> 100			
Nc1ccccc1NC(=O)CCCNCC(=O)Nc1cccc(Cl)c1	1.8	32.1	22.5	11.6	75	> 100	19.5	> 100	> 100			
Nc1ccccc1NC(=O)CCCNCC(=O)Nc1ccc(Cl)cc1	1.4	72.7	75	5.5	45	> 100	11.4	> 100	75			
Nc1ccccc1NC(=O)CCCNCC(=O)Nc1ccccc1[N+](=O)[O-]	3.1	41.3	10.5	2.8	32	> 100	32	> 100	> 100			
Nc1ccccc1NC(=O)CCCNCC(=O)Nc1cccc([N+](=O)[O-])c1	2.3	40.6	36	0.9	22.5	> 100	15	> 100	93.5			
Nc1ccccc1NC(=O)CCCNCC(=O)Nc1ccc([N+](=O)[O-])cc1	0.9	78.5	76.5	0.6	8.5	> 100	9.4	> 100	66			
COc1ccc(NC(=O)CNCCCC(=O)Nc2ccccc2N)cc1	3.6	63.8	63.3	8.6	44	> 100	34	> 100	> 100			
Cc1ccc(NC(=O)CNCCCC(=O)Nc2ccccc2N)cc1	7.5	42.8	18.9	17.9	> 100	> 100	57	> 100	> 100			
Nc1ccccc1NC(=O)CCCNCC(=O)Nc1cc(Cl)ccc1Cl	8.9	50	50.9	31	78	> 100	44	> 100	> 100			
Nc1ccccc1NC(=O)c1ccc(NCC(=O)Nc2ccccc2)cc1	7.4	18.5	30.5	45.3	> 100	> 100	65	> 100	> 100			
Nc1ccccc1NC(=O)c1ccc(NCC(=O)Nc2ccc(Br)cc2)cc1	1.6	76.3	73.5	6.8	47.5	> 100	10.8	> 100	45			
Nc1ccccc1NC(=O)c1ccc(NCC(=O)Nc2ccccc2Cl)cc1	2.9	43.3	31.4	9.5	> 100	> 100	24.2	> 100	> 100			
Nc1ccccc1NC(=O)c1ccc(NCC(=O)Nc2cccc(Cl)c2)cc1	2.5	68.4	51.7	11.5	> 100	> 100	15.4	> 100	88			
Nc1ccccc1NC(=O)c1ccc(NCC(=O)Nc2ccc(Cl)cc2)cc1	1	79.4	73.3	4.2	62.5	> 100	9.4	> 100	62.5			
Nc1ccccc1NC(=O)c1ccc(NCC(=O)Nc2ccccc2[N+](=O)[O-])cc1	2	12.9	19.7	3.5	25	> 100	18	> 100	83			
Nc1ccccc1NC(=O)c1ccc(NCC(=O)Nc2cccc([N+](=O)[O-])c2)cc1	1.4	67.6	40.4	1.1	9	> 100	13.5	> 100	52			
Nc1ccccc1NC(=O)c1ccc(NCC(=O)Nc2ccc([N+](=O)[O-])cc2)cc1	0.7	83.3	77.5	0.6	6.5	> 100	8.2	> 100	42.5			
COc1ccc(NC(=O)CNc2ccc(C(=O)Nc3ccccc3N)cc2)cc1	3.1	66.6	62.3	7.5	38	> 100	25.5	> 100	> 100			
Cc1ccc(NC(=O)CNc2ccc(C(=O)Nc3ccccc3N)cc2)cc1	4.5	43.3	25.2	12.6	> 100	> 100	84	> 100	> 100			
Nc1ccccc1NC(=O)c1ccc(NCC(=O)Nc2cc(Cl)ccc2Cl)cc1	8.6	58.3	56.2	7.9	66	> 100	38.6	> 100	> 100			
Nc1ccccc1NC(=O)c1ccc(CNC(=O)OCc2cccnc2)cc1 [ENTINOSTAT]				0.6	> 100	> 100	6.5		40	> 100		
CO[C@@]12[C@H](COC(N)=O)C3=C(C(=O)C(C)=C(N)C3=O)N1C[C@@H]1N[C@@H]12 [MITOMYCIN]											100	100
